Laboratory results published in ChEMBL document CHEMBL1140699, “Stereospecific high-affinity TRPV1 antagonists: chiral N-(2-benzyl-3-pivaloyloxypropyl) 2-[4-(methylsulfonylamino)phenyl]propionamide analogues” (J Med Chem, 2008).
The source made the active and inactive calls. The calls are words filed in the database; no cut-off is given here.

Assays:
[1] = target: T1, Transient receptor potential cation channel subfamily V member 1 (Rattus norvegicus, UniProt O35433); assay: Displacement of [3H]RTX from rat TRPV1 receptor expressed in CHO cells; type: cell-based
T1 sequence (O35433 whole entry): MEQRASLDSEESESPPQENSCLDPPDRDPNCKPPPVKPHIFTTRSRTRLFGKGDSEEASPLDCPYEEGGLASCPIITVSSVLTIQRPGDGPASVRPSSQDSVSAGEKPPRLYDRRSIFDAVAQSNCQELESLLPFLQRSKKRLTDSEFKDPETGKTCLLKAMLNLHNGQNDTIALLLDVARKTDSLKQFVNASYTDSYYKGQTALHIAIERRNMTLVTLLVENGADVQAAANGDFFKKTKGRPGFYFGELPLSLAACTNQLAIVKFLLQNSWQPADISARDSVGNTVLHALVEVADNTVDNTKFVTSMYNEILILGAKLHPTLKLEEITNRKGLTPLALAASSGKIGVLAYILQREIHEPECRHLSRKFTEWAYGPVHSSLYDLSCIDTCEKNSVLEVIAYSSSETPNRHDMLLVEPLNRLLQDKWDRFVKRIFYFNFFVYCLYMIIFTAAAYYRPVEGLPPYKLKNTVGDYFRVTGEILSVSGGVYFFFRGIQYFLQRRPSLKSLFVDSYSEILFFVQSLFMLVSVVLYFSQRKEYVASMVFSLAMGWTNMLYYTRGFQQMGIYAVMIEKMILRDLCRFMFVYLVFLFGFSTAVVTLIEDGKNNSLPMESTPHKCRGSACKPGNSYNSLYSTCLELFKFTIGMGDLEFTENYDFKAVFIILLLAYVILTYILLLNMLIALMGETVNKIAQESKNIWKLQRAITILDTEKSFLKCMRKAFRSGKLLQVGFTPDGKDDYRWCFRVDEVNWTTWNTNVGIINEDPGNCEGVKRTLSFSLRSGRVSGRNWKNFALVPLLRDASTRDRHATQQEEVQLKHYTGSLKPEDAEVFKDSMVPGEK
Summary of the method: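 Competitive binding against [3H]resiniferatoxin in CHO cells heterologously expressing rat TRPV1 (CHO/VR1). Affinity reported as Ki.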

[2] = target: Transient receptor potential cation channel subfamily V member 1 (Rattus norvegicus) (UniProt O35433); assay: Agonist activity at rat TRPV1 receptor expressed in CHO cells assessed as calcium 45 uptake at 30 uM; type: functional, cell-based
Sequence of Transient receptor potential cation channel subfamily V member 1 (Rattus norvegicus) (O35433 whole entry): as above
Summary of the method: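 45Ca2+ uptake in CHO cells heterologously expressing rat TRPV1 (CHO/VR1). Compounds tested for agonism at 30 µM and scored as not effective or weakly effective. Results from 1–5 experiments.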

[3] = target: Transient receptor potential cation channel subfamily V member 1 (Rattus norvegicus) (UniProt O35433); assay: Antagonist activity at rat TRPV1 receptor expressed in CHO cells assessed as capsaicin-induced calcium 45 uptake; type: functional, cell-based; design: concentration or dose not given beside the values
Summary of the method: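 Chinese hamster ovary cells heterologously expressing rat TRPV1 (CHO/VR1). Compounds were tested as antagonists of 150 nM capsaicin-induced ⁴⁵Ca²⁺ uptake. Antagonism was reported as Ki, with activity scored at 30 µM where potency was low. Results come from 1–5 experiments.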

[4] = target: T1, Transient receptor potential cation channel subfamily V member 1; assay: (§1) Antagonist activity at rat TRPV1 receptor expressed in CHO cells assessed as calcium 45 uptake; type: functional, cell-based
[5] = target: Transient receptor potential cation channel subfamily V member 1 (Rattus norvegicus) (UniProt O35433); assay: Agonist activity at rat TRPV1 receptor expressed in CHO cells assessed as calcium 45 uptake relative to 300 nM capsaicin; type: functional, cell-based
[6] = target: Transient receptor potential cation channel subfamily V member 1 (Rattus norvegicus) (UniProt O35433); assay: as §1; type: functional, cell-based

Row | Compound | Activity [2] | other results
1 | C[C@H](C(=O)NC[C@H](COC(=O)C(C)(C)C)Cc1ccc(C(C)(C)C)cc1)c1ccc(NS(C)(=O)=O)c(F)c1 | inactive | Ki [1]: 4.12 nM
2 | Cc1ccc(CC(CNC(=O)C(C)(C)c2ccc(NS(C)(=O)=O)cc2)COC(=O)C(C)(C)C)cc1C (configuration not stated) | inactive | –
3 | C[C@H](C(=O)NC[C@@H](COC(=O)C(C)(C)C)Cc1ccc(C(C)(C)C)cc1)c1ccc(NS(C)(=O)=O)c(F)c1 | inactive | Ki [1]: 6.26 nM
4 | C[C@@H](C(=O)NC[C@H](COC(=O)C(C)(C)C)Cc1ccccc1)c1ccc(NS(C)(=O)=O)c(F)c1 | inactive | –
5 | C[C@H](C(=O)NC[C@@H](COC(=O)C(C)(C)C)Cc1ccccc1)c1ccc(NS(C)(=O)=O)c(F)c1 | inactive | Ki [1]: 16.5 nM
6 | Cc1ccc(CC(CNC(=O)Cc2ccc(NS(C)(=O)=O)c(F)c2)COC(=O)C(C)(C)C)cc1C (configuration not stated) | – | Activity [3]: 71%
7 | C=C(C)[C@]12C[C@@H](C)[C@@]34O[C@](Cc5ccccc5)(O[C@@H]1[C@@H]3C=C(COC(=O)Cc1cc(I)c(O)c(OC)c1)C[C@]1(O)C(=O)C(C)=C[C@@H]41)O2 [IODORESINIFERATOXIN] | inactive | Ki [1]: 0.61 nM; Ki [4]: 12.2 nM
8 | Cc1ccc(CC(CNC(=O)C(C)c2ccc(NS(C)(=O)=O)cc2)COC(=O)C(C)(C)C)cc1C (configuration not stated) | inactive | –
9 | COc1cc(C(C)(C)C(=O)NCC(COC(=O)C(C)(C)C)Cc2ccc(C)c(C)c2)ccc1NS(C)(=O)=O (configuration not stated) | inactive | –
10 | Cc1ccc(CC(CNC(=S)NCc2ccc(NS(C)(=O)=O)c(F)c2)COC(=O)C(C)(C)C)cc1C (configuration not stated) | inactive | –
11 | CC(C)(C)C(=O)OCC(CNC(=S)NCc1ccc(NS(C)(=O)=O)c(F)c1)Cc1ccc(C(C)(C)C)cc1 (configuration not stated) | – | Activity [5]: 5%; Ki [4]: 52 nM
12 | Cc1ccc(CC(CNC(=O)C(C)c2ccc(NS(C)(=O)=O)c(Cl)c2)COC(=O)C(C)(C)C)cc1C (configuration not stated) | – | Activity [5]: 16%
13 | C[C@@H](C(=O)NC[C@@H](COC(=O)C(C)(C)C)Cc1ccc(C(C)(C)C)cc1)c1ccc(NS(C)(=O)=O)c(F)c1 | – | Activity [5]: 9%
14 | Oc1cc2c(cc1O)CN(C(=S)NCCc1ccc(Cl)cc1)CCC2 | inactive | –
15 | C[C@H](C(=O)NC[C@H](COC(=O)C(C)(C)C)Cc1ccc(C(C)(C)C)cc1)c1ccc(NS(C)(=O)=O)c(Cl)c1 | inactive | –
16 | CC(C(=O)NCC(COC(=O)C(C)(C)C)Cc1ccc(C(C)(C)C)cc1)c1ccc(NS(C)(=O)=O)cc1 (configuration not stated) | inactive | –
17 | Cc1ccc(CC(CNC(=O)C2(c3ccc(NS(C)(=O)=O)cc3)CC2)COC(=O)C(C)(C)C)cc1C (configuration not stated) | inactive | –
18 | C[C@@H](C(=O)NC[C@H](COC(=O)C(C)(C)C)Cc1ccc(C(C)(C)C)cc1)c1ccc(NS(C)(=O)=O)c(F)c1 | inactive | –
19 | COc1cc(C(C)C(=O)NCC(COC(=O)C(C)(C)C)Cc2ccc(C(C)(C)C)cc2)ccc1NS(C)(=O)=O (configuration not stated) | – | Activity [5]: 40%; Activity [6]: inactive
20 | C[C@@H](C(=O)NC[C@@H](COC(=O)C(C)(C)C)Cc1ccccc1)c1ccc(NS(C)(=O)=O)c(F)c1 | inactive | –
21 | COc1cc(C(C)C(=O)NCC(COC(=O)C(C)(C)C)Cc2ccc(C)c(C)c2)ccc1NS(C)(=O)=O (configuration not stated) | – | Activity [5]: 10%; Activity [3]: 63%
22 | CC(C)(C)C(=O)OCC(CNC(=O)Cc1ccc(NS(C)(=O)=O)c(F)c1)Cc1ccc(C(C)(C)C)cc1 (configuration not stated) | – | Activity [5]: 7%; Ki [4]: 440 nM; Activity [3]: 56%
23 | COc1cc(C2(C(=O)NCC(COC(=O)C(C)(C)C)Cc3ccc(C)c(C)c3)CC2)ccc1NS(C)(=O)=O (configuration not stated) | inactive | –
24 | CC(C(=O)NCC(COC(=O)C(C)(C)C)Cc1ccc(C(C)(C)C)cc1)c1ccc(NS(C)(=O)=O)c(F)c1 (configuration not stated) | – | Activity [5]: 8%; Activity [3]: 95%
25 | CC(C(=O)NCC(COC(=O)C(C)(C)C)Cc1ccc(C(C)(C)C)cc1)c1ccc(NS(C)(=O)=O)c(Cl)c1 (configuration not stated) | – | Activity [3]: 61%
26 | Cc1ccc(CC(CNC(=O)C(C)c2ccc(NS(C)(=O)=O)c(F)c2)COC(=O)C(C)(C)C)cc1C (configuration not stated) | inactive | –
27 | C[C@H](C(=O)NC[C@@H](COC(=O)C(C)(C)C)Cc1ccc(C(C)(C)C)cc1)c1ccc(NS(C)(=O)=O)c(Cl)c1 | inactive | –
28 | Cc1ccc(CC(CNC(=O)C2(c3ccc(NS(C)(=O)=O)c(F)c3)CC2)COC(=O)C(C)(C)C)cc1C (configuration not stated) | inactive | –
29 | Cc1ccc(CC(CNC(=O)C(C)(C)c2ccc(NS(C)(=O)=O)c(F)c2)COC(=O)C(C)(C)C)cc1C (configuration not stated) | inactive | Ki [1]: 280 nM
30 | C[C@H](C(=O)NC[C@H](COC(=O)C(C)(C)C)Cc1ccccc1)c1ccc(NS(C)(=O)=O)c(F)c1 | inactive | –
